Measurements reported in ChEMBL document CHEMBL6083209, “Pyridazinone-based derivatives as anticancer agents endowed with anti-microbial activity: molecular design, synthesis, and biological investigation” (RSC Med Chem, 2024).
Values after ≈ are worked out from the molar mass of the structure shown. Active and inactive are the calls of the source. No cut-off for these calls is given here.

Experiments:
[1] = system: HOP-62; test: Antiproliferative activity against human HOP-62 cells assessed as growth inhibition at 10 uM incubated for 48 hrs by SRB method; assay type: functional; settings: read-out: GI
Outline: (§1)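 NCI-60 one-dose screen at 10 μM. Cells were grown in RPMI 1640 with 5% FBS and 2 mM L-glutamine and plated at 5000–40 000 cells/well for 24 h. Drug exposure was 48 h at 37 °C, 5% CO2. Cells were fixed with TCA, stained with 0.4% SRB and read at 515 nm. Growth is expressed as percent of untreated control and time-zero plates.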

[2] = system: U-251; test: Antiproliferative activity against human U-251 cells assessed as growth inhibition at 10 uM incubated for 48 hrs by SRB method; assay type: functional; settings: read-out: GI; outline: as §1
[3] = system: SK-MEL-2; test: Antiproliferative activity against human SK-MEL-2 cells assessed as growth inhibition at 10 uM incubated for 48 hrs by SRB method; assay type: functional; settings: read-out: GI; outline: as §1
[4] = system: UACC-62; test: Antiproliferative activity against human UACC-62 cells assessed as growth inhibition at 10 uM incubated for 48 hrs by SRB method; assay type: functional; settings: read-out: GI
Outline: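 NCI-60 one-dose screen at 10 μM. Cells grown in RPMI 1640 with 5% FBS and 2 mM L-glutamine, plated at 5000–40 000 cells/well and preincubated 24 h at 37 °C, 5% CO2. Drug exposure 48 h. Fixed with TCA and stained with 0.4% SRB, absorbance read at 515 nm. Percent growth calculated against untreated control and time-zero plates.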

[5] = system: SF-295; test: Antiproliferative activity against human SF-295 cells assessed as growth inhibition at 10 uM incubated for 48 hrs by SRB method; assay type: functional; settings: read-out: GI; outline: as §1
[6] = system: SNB-19; test: Antiproliferative activity against human SNB-19 cells assessed as growth inhibition at 10 uM incubated for 48 hrs by SRB method; assay type: functional; settings: read-out: GI; outline: as §1
[7] = system: RXF 393; test: Antiproliferative activity against human RXF 393 cells assessed as growth inhibition incubated for 48 hrs by SRB method; assay type: functional
Outline: (§2)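 NCI-60 five-dose screen at 0.01, 0.1, 1, 10 and 100 μM, triplicate wells per dose. Cells were in RPMI 1640 with 5% FBS and 2 mM L-glutamine, pre-grown 24 h and then treated for 48 h at 37 °C. Read-out was TCA fixation and SRB absorbance at 515 nm.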

[8] = system: SF-268; test: Antiproliferative activity against human SF-268 cells assessed as growth inhibition incubated for 48 hrs by SRB method; assay type: functional; outline: as §2
[9] = system: UACC-257; test: Antiproliferative activity against human UACC-257 cells assessed as growth inhibition incubated for 48 hrs by SRB method; assay type: functional; outline: as §2
[10] = system: OVCAR-8; test: Antiproliferative activity against human OVCAR-8 cells assessed as growth inhibition incubated for 48 hrs by SRB method; assay type: functional; outline: as §2
[11] = system: SNB-75; test: Antiproliferative activity against human SNB-75 cells assessed as growth inhibition incubated for 48 hrs by SRB method; assay type: functional; outline: as §2
[12] = system: A549; test: Downregulation of Bcl-2 gene expression in human A549 cells by qRT-PCR analysis; assay type: functional, cell-based
Outline: (§3)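 A549/ATCC cells treated, total RNA DNase-treated and checked by 260/280 ratio (1.8–2.1). Reverse transcription with oligo-dT and MuLV RT: 25 °C 10 min, 42 °C 1 h, 99 °C 5 min. qPCR of 40 cycles (95 °C 15 s, 55 °C 30 s, 72 °C 30 s) followed by melt curve. Relative expression by the 2−ΔΔCT method, mean ± SEM.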

[13] = Upregulation of p53 gene expression in human A549 cells assessed as fold increase by qRT-PCR analysis; assay type: functional; outline: as §3
[14] = Upregulation of Bax gene expression in human A549 cells assessed as fold increase by qRT-PCR analysis; assay type: functional; outline: as §3
[15] = system: A549; test: Induction of cell cycle arrest in human A549 cells assessed as increase in cells at G0-G1 phase at GI50 concentration by flow cytometry analysis (reference value: 85.41%); assay type: functional
[16] = system: A549; test: Induction of cell cycle arrest in human A549 cells assessed as increase in cells at G0-G1 phase at GI50 concentration by flow cytometry analysis (reference value: 85.46%); assay type: functional
[17] = system: A549; test: Induction of cell cycle arrest in human A549 cells assessed as increase in cells at G0-G1 phase at GI50 concentration by flow cytometry analysis (reference value: 85.84%); assay type: functional
[18] = system: A549; test: Induction of cell cycle arrest in human A549 cells assessed as decrease in cells at G2/M phase at GI50 concentration by flow cytometry analysis (reference value: 13.15 to 13.37%); assay type: functional; set-up: scale not given: the % may be the effect or the level left
[19] = system: A549; test: Induction of cell cycle arrest in human A549 cells assessed as decrease in cells at S phase at GI50 concentration by flow cytometry analysis (reference value: 0.31 to 0.51%); assay type: functional; set-up: scale not given: the % may be the effect or the level left
[20] = system: UACC-62; test: Antiproliferative activity against human UACC-62 cells assessed as growth inhibition incubated for 48 hrs by SRB method; assay type: functional
Outline: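 NCI-60 five-dose screen at 0.01, 0.1, 1, 10 and 100 μM, triplicate wells per dose. Cells grown in RPMI 1640/5% FBS, preincubated 24 h, then exposed 48 h at 37 °C. TCA fixation, SRB stain, A515.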

[21] = system: HOP-92; test: Antiproliferative activity against human HOP-92 cells assessed as growth inhibition incubated for 48 hrs by SRB method; assay type: functional; outline: as §2
[22] = system: SF-295; test: Antiproliferative activity against human SF-295 cells assessed as growth inhibition incubated for 48 hrs by SRB method; assay type: functional; outline: as §2
[23] = system: NCI-H522; test: Antiproliferative activity against human NCI-H522 cells assessed as growth inhibition incubated for 48 hrs by SRB method; assay type: functional; outline: as §2
[24] = system: U-251; test: Antiproliferative activity against human U-251 cells assessed as growth inhibition incubated for 48 hrs by SRB method; assay type: functional; outline: as §2
[25] = system: Escherichia coli; test: Antimicrobial activity against Escherichia coli ATCC 25922 by broth microdilution method
[26] = system: Candida albicans; test: Antimicrobial activity against Candida albicans ATCC 10231 by broth microdilution method
[27] = system: Staphylococcus aureus; test: Antimicrobial activity against Staphylococcus aureus ATCC 29213 by broth microdilution method
[28] = system: Hs-578T; test: Antiproliferative activity against human Hs-578T cells assessed as growth inhibition incubated for 48 hrs by SRB method
[29] = system: MDA-MB-231; test: Antiproliferative activity against human MDA-MB-231 cells assessed as growth inhibition incubated for 48 hrs by SRB method; settings: MDA-MB-231, 48 h
[30] = system: Staphylococcus aureus; test: Antimicrobial activity against Staphylococcus aureus NCTC 8325 incubated for 45 mins; assay type: functional; settings: NCTC 8325, 0.75 h

O=C(NC(=S)Nc1ccc(-c2ccc(=O)[nH]n2)cc1)c1cccc(Cl)c1
inhibition of growth at 10 µM [1]: 94.6%
inhibition of growth at 10 µM [2]: 96.1%
inhibition of growth at 10 µM [3]: 98%
inhibition of growth at 10 µM [4]: 91%
inhibition of growth at 10 µM [5]: 93%
inhibition of growth at 10 µM [6]: 91.2%
GI50 [7]: 6.6 µM
GI50 [8]: 6.91 µM
GI50 [9]: 5.59 µM
GI50 [10]: 6.24 µM
GI50 [11]: 3.92 µM
Activity [12]: Active
fold change (FC) [13]: 3
fold change (FC) [14]: 3
Activity [15]: 90.86%
Activity [16]: 89.51%
Activity [17]: 89.87%
Activity [18]: 8.95%
Activity [19]: 0.19%
GI50 [20]: 4.07 µM
GI50 [21]: 3.18 µM
GI50 [22]: 7.23 µM
GI50 [23]: 4.55 µM
GI50 [24]: 6.94 µM
MIC [25]: > 1020 µg/mL
MIC [26]: 512 µg/mL (≈ 1330 µM)
MIC [27]: 512 µg/mL (≈ 1330 µM)
GI50 [28]: 5.8 µM
GI50 [29]: 6.83 µM

CNC(=O)c1cc(Oc2ccc(NC(=O)Nc3ccc(Cl)c(C(F)(F)F)c3)cc2)ccn1 [SORAFENIB]
MIC [30]: 3 µg/mL (≈ 6.45 µM)
MIC [25]: 1 µg/mL (≈ 2.15 µM)
MIC [26]: > 128 µg/mL
MIC [27]: 4 µg/mL (≈ 8.61 µM)
